According to ChEMBL document CHEMBL1152617, “Synthesis of 2- and 17-substituted estrone analogs and their antiproliferative structure-activity relationships compared to 2-methoxyestradiol” (Bioorg Med Chem, 2009):
pIC50: −log10 of the molar value.

Legend:
[1] = Antiproliferative activity against human U87MG cells by Brdu incorporation assay; type: functional, cell-based, U-87MG ATCC; settings: U-87 MG
Outline: (§1)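 Cells were grown in DMEM with 10% FBS, 2 mM L-glutamine and penicillin/streptomycin. They were seeded at 2000 cells/well, attached overnight, then exposed to increasing compound concentrations for 48 h. DNA synthesis was read by a colorimetric BrdU ELISA. Each condition was run in triplicate, with at least two experiments, reported as the mean ± SD of independent experiments.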

PC-3 = experiment: Antiproliferative activity against human PC3 cells by Brdu incorporation assay; type: functional, cell-based; outline: as §1
HUVEC = experiment: Antiangiogenic activity against HUVECs by Brdu incorporation assay; type: functional, cell-based; settings: Homo sapiens
Outline: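 After overnight attachment they were washed with PBS and held 24 h without growth factor (EBM, 2% FBS). They were then given increasing drug concentrations in EBM with 2% FBS plus 10 ng/mL bFGF for 48 h at 37 °C. Proliferation was read by BrdU ELISA.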

MCF7 = experiment: Estrogenic activity in human MCF7 cells assessed as stimulation of cell proliferation relative to 2-methoxyestradiol; type: functional
Outline: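 MCF-7 were kept in DMEM/F12 with 10% FBS, seeded at 20–30,000 cells/well, adhered overnight and counted. After a PBS wash they were starved 3 days in phenol red-free IMEM with 2% charcoal-dextran-stripped FBS. Increasing concentrations were given, with medium renewed every 2–3 days. Cells were Coulter-counted after 8 or 10 days, in triplicate, and expressed as stimulation index relative to 2ME2 (1.00).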

[2] = test system: MDA-MB-231 (Homo sapiens); experiment: Antiproliferative activity against human MDA-MB-231 cells by Brdu incorporation assay
[3] = Metabolic stability in human liver microsomes assessed as compound remaining at 5 uM after 15 mins by LCMS analysis relative to 0 mins; type: ADME, Microsome; settings: read-out: Stability
Outline: (§2)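 Human liver microsomes were incubated in 50 mM tris pH 7.5 with 10 mM MgCl2, 2 mM UDPGA, 25 µg alamethicin/mg microsomal protein and 5 µM compound. Aliquots at 0, 15, 30 and 60 min were quenched in acetonitrile with internal standard. Samples were analysed by C18 LCMS in negative ion mode as % remaining versus 0 min. Controls were BSA without microsomes, and incubations lacking UDPGA.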

[4] = Metabolic stability in human liver microsomes assessed as compound remaining at 5 uM after 30 mins by LCMS analysis relative to 0 mins; type: ADME, Microsome; settings: read-out: Stability; outline: as §2
[5] = Metabolic stability in human liver microsomes assessed as compound remaining at 5 uM after 60 mins by LCMS analysis relative to 0 mins; type: ADME, Microsome; settings: read-out: Stability; outline: as §2

Structure (SMILES) | pIC50 [1] | pIC50 (PC-3) | pIC50 (HUVEC) | fold change (FC) (MCF7) | pIC50 [2] | remaining at 0.25 h, 5 µM [3] [%] | remaining at 0.5 h, 5 µM [4] [%] | remaining at 1 h, 5 µM [5] [%]
CN(C)c1cc2c(cc1O)CC[C@@H]1[C@@H]2CC[C@]2(C)CCC[C@@H]12.Cl | 4.47 | 4.59 | 5.13 | 2.17 | 4.41 |  |  | 
C[C@@]12CCC[C@H]1[C@@H]1CCc3cc(O)c(N=[N+]=[N-])cc3[C@H]1CC2 |  |  | 5.55 | 2.04 | 5.15 |  |  | 
CC[C@H]1CC[C@H]2[C@@H]3CCc4cc(O)c(OC)cc4[C@H]3CC[C@]12C | 4.89 | 5.06 | 5.44 | 0.49 | 4.32 | 91 | 76 | 72
COc1cc2c(cc1O)CC[C@@H]1[C@@H]2CC[C@]2(C)[C@@H](N)CC[C@@H]12 | 4.72 | 4.86 | 4.87 | 0.19 | 5.01 | 32 | 30 | 9
C=C1CC[C@H]2[C@@H]3CCc4cc(O)c(OC)cc4[C@H]3CC[C@]12C |  |  | 6.72 | 0.89 | 6.62 | 76 | 67 | 5.8
C[C@@]12CCC[C@H]1[C@@H]1CCc3cc(O)c(NC=O)cc3[C@H]1CC2 | 4.37 | 4.59 | 5.17 | 1.71 | 4.61 | 101 | 86 | 68
CNc1cc2c(cc1O)CC[C@@H]1[C@@H]2CC[C@]2(C)CCC[C@@H]12 | 4.65 | 4.64 | 5.39 | 1.22 | 4.57 |  |  | 
COc1cc2c(cc1O)CC[C@@H]1[C@@H]2CC[C@]2(C)/C(=N/NS(=O)(=O)c3ccc(C)cc3)CC[C@@H]12 | 4.56 | 4.57 | 5.10 | 0.43 | 4.14 |  |  | 
COc1cc2c(cc1O)CC[C@@H]1[C@@H]2CC[C@]2(C)[C@@H](O)CC[C@@H]12 [2-METHOXYESTRADIOL] | 5.07 | 5.58 |  |  | 6.00 | 58 | 29 | 9.4
COc1cc2c(cc1O)CC[C@@H]1[C@@H]2CC[C@]2(C)C=CC[C@@H]12 | 6.06 | 6.21 | 6.15 | 0.3 | 6.14 |  |  | 
COc1cc2c(cc1O)CC[C@@H]1[C@@H]2CC[C@]2(C)CCC[C@@H]12 | 5.12 | 5.07 | 5.88 | 0.24 | 5.66 | 94 | 101 | 117
C[C@@]12CCC[C@H]1[C@@H]1CCc3cc(O)c(N)cc3[C@H]1CC2 | < 4.00 | < 4.10 | 4.22 | 1.49 | < 4.00 |  |  | 
CCC[C@H]1CC[C@H]2[C@@H]3CCc4cc(O)c(OC)cc4[C@H]3CC[C@]12C | 4.06 | 4.07 | 4.39 | 0.69 | 4.02 |  |  | 
CC=C1CC[C@H]2[C@@H]3CCc4cc(O)c(OC)cc4[C@H]3CC[C@]12C |  |  | 6.59 | 0.89 | 6.24 | 75 | 75 | 0.8
COc1cc2c(cc1O)CC[C@@H]1[C@@H]2CC[C@]2(C)C(C(=O)O)CC[C@@H]12 (stereo not given in full) | < 4.00 | < 4.00 | 4.44 |  | < 4.00 |  |  | 
CCCC=C1CC[C@H]2[C@@H]3CCc4cc(O)c(OC)cc4[C@H]3CC[C@]12C |  |  | 5.46 | 0.51 | 4.85 |  |  | 
COc1cc2c(cc1O)CC[C@@H]1[C@@H]2CC[C@]2(C)C(C(N)=O)CC[C@@H]12 (stereo not given in full) | 4.95 | 4.67 | 5.34 |  | 5.60 |  |  | 
COc1cc2c(cc1O)CC[C@@H]1[C@@H]2CC[C@]2(C)[C@@H](NC(C)C)CC[C@@H]12 | 4.31 | 4.63 | 4.73 | 0.11 | 4.75 |  |  | 
C[C@@]12CCC[C@H]1[C@@H]1CCc3cc(O)ccc3[C@H]1CC2 | 4.66 | 4.66 | 5.09 | 1.91 | 4.38 |  |  | 
COc1cc2c(cc1O)CC[C@@H]1[C@@H]2CC[C@]2(C)[C@@H](C)CC[C@@H]12 | 5.03 | 5.19 | 5.62 | 0.89 | 5.48 | 67 | 57 | 47
COc1cc2c(cc1O)CC[C@@H]1[C@@H]2CC[C@]2(C)/C(=N/O)CC[C@@H]12 | 5.03 | 5.09 | 5.37 | 1.22 | 5.06 |  |  | 
CCCC[C@H]1CC[C@H]2[C@@H]3CCc4cc(O)c(OC)cc4[C@H]3CC[C@]12C | 4.68 | 4.54 | 4.90 | 0.59 | 4.48 |  |  | 
CCC=C1CC[C@H]2[C@@H]3CCc4cc(O)c(OC)cc4[C@H]3CC[C@]12C |  |  | 5.49 | 0.47 | 5.10 |  |  | 
